In ChEMBL document CHEMBL5661979, “Pharmacological inhibition of BMK1 suppresses tumor growth through promyelocytic leukemia protein” (Cancer Cell, 2010):
pIC50: −log10 of the molar value. Active and inactive are the calls of the source. The calls are words filed in the database; no cut-off is given here.

Key:
[1] = molecular target: Tyrosine-protein kinase JAK1 (Homo sapiens, UniProt P23458); experiment: Inhibition of JAK1 domain 2 in human HeLa cells lysate at 10 uM pre incubated for 15 mins followed by ATP acyl phosphate probe addition and measured after 10 mins by LC-MS/MS analysis relative to control; format: subcellular; settings: time 25.0 min
Chain of Tyrosine-protein kinase JAK1 (P23458 whole entry, the tested form may be a part): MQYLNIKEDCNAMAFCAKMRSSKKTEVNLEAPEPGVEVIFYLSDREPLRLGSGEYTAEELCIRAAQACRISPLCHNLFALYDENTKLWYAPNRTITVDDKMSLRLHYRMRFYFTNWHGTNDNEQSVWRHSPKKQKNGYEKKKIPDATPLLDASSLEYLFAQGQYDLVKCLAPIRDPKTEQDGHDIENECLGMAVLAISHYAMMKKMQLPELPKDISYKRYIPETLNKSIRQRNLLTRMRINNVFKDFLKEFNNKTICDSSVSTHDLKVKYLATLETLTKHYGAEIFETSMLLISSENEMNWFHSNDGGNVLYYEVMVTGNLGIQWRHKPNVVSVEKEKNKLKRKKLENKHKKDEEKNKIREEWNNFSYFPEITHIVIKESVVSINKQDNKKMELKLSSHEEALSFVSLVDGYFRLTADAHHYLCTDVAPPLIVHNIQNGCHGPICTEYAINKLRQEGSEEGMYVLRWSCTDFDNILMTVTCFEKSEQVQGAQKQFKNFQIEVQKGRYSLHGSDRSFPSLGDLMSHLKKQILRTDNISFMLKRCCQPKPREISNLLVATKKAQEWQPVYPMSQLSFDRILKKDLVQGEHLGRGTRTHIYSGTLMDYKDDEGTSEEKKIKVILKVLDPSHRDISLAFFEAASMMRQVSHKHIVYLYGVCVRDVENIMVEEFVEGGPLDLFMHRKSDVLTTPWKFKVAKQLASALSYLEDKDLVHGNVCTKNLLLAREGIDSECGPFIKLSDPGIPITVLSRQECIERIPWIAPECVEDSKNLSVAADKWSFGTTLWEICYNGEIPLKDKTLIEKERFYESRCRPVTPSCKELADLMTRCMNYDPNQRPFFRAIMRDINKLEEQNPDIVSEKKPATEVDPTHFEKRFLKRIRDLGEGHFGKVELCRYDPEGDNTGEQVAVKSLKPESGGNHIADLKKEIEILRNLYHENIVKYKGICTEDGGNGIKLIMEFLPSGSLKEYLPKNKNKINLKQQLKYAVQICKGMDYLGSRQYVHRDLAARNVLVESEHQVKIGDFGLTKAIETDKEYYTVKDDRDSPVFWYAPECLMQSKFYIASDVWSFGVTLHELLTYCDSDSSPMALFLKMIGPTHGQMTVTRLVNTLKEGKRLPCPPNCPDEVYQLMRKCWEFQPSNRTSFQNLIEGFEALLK

[2] = molecular target: T1, Phosphatidylinositol 5-phosphate 4-kinase type-2 alpha (Homo sapiens) (UniProt P48426); experiment: Inhibition of PIP5K2A in human HeLa cells lysate at 50 uM pre incubated for 15 mins followed by ATP acyl phosphate probe addition and measured after 10 mins by LC-MS/MS analysis relative to control; format: subcellular; settings: time 25.0 min
T1 sequence (whole entry): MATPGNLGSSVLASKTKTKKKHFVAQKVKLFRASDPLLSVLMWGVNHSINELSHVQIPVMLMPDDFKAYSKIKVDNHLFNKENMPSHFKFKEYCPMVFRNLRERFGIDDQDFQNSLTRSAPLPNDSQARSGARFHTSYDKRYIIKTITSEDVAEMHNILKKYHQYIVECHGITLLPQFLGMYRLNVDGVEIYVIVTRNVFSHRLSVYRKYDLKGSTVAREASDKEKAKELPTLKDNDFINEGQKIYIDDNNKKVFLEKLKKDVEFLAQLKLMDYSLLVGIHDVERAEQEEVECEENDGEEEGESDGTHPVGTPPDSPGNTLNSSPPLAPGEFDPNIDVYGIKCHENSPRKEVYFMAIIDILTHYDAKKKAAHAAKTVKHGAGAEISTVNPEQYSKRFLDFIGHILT

[3] = molecular target: T2, Serine/threonine-protein kinase tousled-like 1 (Homo sapiens) (UniProt Q9UKI8); experiment: Inhibition of TLK1 in human HeLa cells lysate at 2 uM pre incubated for 15 mins followed by ADP acyl phosphate probe addition and measured after 10 mins by LC-MS/MS analysis relative to control; format: subcellular; settings: time 25.0 min
T2 sequence (whole entry): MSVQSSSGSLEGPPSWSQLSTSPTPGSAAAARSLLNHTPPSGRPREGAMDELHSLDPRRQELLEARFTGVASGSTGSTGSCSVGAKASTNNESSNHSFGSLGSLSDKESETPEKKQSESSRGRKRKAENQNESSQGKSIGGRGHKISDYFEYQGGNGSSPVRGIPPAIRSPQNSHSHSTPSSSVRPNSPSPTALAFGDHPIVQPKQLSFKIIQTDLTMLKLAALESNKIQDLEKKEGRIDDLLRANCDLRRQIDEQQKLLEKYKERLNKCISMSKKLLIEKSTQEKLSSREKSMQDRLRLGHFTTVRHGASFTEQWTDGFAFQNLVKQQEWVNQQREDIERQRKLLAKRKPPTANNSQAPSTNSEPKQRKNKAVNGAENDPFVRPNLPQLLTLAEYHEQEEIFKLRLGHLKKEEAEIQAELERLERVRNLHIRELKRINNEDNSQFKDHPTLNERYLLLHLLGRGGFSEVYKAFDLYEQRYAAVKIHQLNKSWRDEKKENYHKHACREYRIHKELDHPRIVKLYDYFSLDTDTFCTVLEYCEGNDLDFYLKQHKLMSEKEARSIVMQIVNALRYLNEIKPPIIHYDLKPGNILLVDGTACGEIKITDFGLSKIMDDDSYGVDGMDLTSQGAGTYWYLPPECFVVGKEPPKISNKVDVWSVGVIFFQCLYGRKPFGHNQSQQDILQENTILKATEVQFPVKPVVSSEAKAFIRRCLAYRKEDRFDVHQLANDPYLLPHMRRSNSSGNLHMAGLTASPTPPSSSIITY

[4] = molecular target: Mitogen-activated protein kinase 7 (Mus musculus) (UniProt Q9WVS8); experiment: Inhibition of BMK1 in pml null mouse MEF cells assessed as increase in p21 protein expression at 5 uM incubated for 16 hrs by Western blot analysis; format: cell-based
Chain of Mitogen-activated protein kinase 7 (Mus musculus) (Q9WVS8 whole entry): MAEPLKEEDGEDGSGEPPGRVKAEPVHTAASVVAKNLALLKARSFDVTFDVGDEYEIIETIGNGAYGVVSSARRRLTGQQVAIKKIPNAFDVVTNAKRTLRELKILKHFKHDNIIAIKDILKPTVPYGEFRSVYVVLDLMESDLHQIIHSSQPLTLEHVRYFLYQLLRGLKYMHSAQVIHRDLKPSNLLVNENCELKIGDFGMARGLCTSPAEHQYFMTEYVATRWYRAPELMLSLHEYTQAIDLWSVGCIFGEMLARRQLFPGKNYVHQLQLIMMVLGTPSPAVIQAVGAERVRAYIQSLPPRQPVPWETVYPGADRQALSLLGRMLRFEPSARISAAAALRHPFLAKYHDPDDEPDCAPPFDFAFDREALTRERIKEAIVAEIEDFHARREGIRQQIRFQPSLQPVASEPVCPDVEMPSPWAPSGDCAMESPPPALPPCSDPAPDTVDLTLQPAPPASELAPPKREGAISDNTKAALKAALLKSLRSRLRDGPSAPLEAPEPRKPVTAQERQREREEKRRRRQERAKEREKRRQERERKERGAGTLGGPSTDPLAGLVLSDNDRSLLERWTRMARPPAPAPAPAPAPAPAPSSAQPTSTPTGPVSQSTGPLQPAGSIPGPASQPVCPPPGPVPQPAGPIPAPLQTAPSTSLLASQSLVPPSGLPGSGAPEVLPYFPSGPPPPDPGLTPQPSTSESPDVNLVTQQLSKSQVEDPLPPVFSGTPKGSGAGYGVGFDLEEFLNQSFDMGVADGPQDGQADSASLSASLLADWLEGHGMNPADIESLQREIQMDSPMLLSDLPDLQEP
Method in brief: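 Pml+/+ or Pml−/− MEFs treated ±5 μM inhibitor for 16 h. Lysates western blotted for p21, quantified by densitometry and normalized to GAPDH, relative to untreated Pml+/+ MEF set as 1. n = 3, ±SEM.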

[5] = molecular target: Ribosomal protein S6 kinase alpha-6 (Homo sapiens) (UniProt Q9UK32); experiment: Inhibition of C-terminal RPS6KA6 kinase domain (unknown origin) assessed as remaining activity at 10 uM by ATP-competition binding assay relative to control
Chain of Ribosomal protein S6 kinase alpha-6 (Homo sapiens) (Q9UK32 whole entry, the tested form may be a part): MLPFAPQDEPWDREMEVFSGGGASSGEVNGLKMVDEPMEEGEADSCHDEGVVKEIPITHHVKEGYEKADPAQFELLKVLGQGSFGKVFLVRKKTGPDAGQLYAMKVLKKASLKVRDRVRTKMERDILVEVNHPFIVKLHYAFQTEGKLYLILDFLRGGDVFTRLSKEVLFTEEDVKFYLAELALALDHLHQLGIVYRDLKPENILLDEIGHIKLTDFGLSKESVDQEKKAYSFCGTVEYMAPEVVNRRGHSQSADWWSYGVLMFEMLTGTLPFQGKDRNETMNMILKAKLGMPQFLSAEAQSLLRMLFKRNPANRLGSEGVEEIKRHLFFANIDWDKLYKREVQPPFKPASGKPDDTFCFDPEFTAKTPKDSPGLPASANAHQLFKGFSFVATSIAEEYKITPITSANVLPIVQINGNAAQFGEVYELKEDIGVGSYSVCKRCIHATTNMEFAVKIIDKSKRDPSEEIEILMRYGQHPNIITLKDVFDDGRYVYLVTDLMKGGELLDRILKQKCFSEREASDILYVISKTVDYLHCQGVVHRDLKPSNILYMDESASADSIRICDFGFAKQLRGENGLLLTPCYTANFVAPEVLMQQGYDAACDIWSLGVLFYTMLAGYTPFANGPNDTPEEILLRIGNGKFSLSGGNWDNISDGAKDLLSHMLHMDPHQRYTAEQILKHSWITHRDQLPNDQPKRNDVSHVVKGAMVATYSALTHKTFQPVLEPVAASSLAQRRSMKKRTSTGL

[6] = molecular target: Cyclin-dependent kinase 2 (Homo sapiens, UniProt P24941); experiment: Inhibition of CDK2 in human HeLa cells lysate at 50 uM pre incubated for 15 mins followed by ATP acyl phosphate probe addition and measured after 10 mins by LC-MS/MS analysis relative to control; format: subcellular; settings: time 25.0 min
Method in brief: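 KiNativ profiling in HeLa lysate (5 mg/mL total protein). Lysate incubated 15 min with inhibitor at 50, 10, 2, 0.8 or 0 μM. ATP or ADP acylphosphate probe then added (5 μM final) and reacted 10 min. Reaction stopped with urea and analysed by targeted MS, using up to four fragment ions per kinase peptide-probe conjugate. % inhibition taken against untreated lysate. Run in duplicate.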

[7] = Inhibition of MAP3K2/MAP3K3 in human HeLa cells lysate at 10 uM pre incubated for 15 mins followed by ADP acyl phosphate probe addition and measured after 10 mins by LC-MS/MS analysis relative to control; settings: 25 min, condition cancer
[8] = molecular target: IKK epsilon/TBK1 (Homo sapiens, UniProt Q14164+Q9UHD2); experiment: Inhibition of IKKE/TBK1 in human HeLa cells lysate pre incubated for 15 mins followed by ADP acyl phosphate probe addition and measured after 10 mins by LC-MS/MS analysis; format: subcellular
[9] = molecular target: Mitogen-activated protein kinase kinase kinase 4 (Homo sapiens, UniProt Q9Y6R4); experiment: Inhibition of MAP3K4 in human HeLa cells lysate at 2 uM pre incubated for 15 mins followed by ATP acyl phosphate probe addition and measured after 10 mins by LC-MS/MS analysis relative to control; format: subcellular; settings: time 25.0 min
Chain of Mitogen-activated protein kinase kinase kinase 4 (Q9Y6R4 whole entry): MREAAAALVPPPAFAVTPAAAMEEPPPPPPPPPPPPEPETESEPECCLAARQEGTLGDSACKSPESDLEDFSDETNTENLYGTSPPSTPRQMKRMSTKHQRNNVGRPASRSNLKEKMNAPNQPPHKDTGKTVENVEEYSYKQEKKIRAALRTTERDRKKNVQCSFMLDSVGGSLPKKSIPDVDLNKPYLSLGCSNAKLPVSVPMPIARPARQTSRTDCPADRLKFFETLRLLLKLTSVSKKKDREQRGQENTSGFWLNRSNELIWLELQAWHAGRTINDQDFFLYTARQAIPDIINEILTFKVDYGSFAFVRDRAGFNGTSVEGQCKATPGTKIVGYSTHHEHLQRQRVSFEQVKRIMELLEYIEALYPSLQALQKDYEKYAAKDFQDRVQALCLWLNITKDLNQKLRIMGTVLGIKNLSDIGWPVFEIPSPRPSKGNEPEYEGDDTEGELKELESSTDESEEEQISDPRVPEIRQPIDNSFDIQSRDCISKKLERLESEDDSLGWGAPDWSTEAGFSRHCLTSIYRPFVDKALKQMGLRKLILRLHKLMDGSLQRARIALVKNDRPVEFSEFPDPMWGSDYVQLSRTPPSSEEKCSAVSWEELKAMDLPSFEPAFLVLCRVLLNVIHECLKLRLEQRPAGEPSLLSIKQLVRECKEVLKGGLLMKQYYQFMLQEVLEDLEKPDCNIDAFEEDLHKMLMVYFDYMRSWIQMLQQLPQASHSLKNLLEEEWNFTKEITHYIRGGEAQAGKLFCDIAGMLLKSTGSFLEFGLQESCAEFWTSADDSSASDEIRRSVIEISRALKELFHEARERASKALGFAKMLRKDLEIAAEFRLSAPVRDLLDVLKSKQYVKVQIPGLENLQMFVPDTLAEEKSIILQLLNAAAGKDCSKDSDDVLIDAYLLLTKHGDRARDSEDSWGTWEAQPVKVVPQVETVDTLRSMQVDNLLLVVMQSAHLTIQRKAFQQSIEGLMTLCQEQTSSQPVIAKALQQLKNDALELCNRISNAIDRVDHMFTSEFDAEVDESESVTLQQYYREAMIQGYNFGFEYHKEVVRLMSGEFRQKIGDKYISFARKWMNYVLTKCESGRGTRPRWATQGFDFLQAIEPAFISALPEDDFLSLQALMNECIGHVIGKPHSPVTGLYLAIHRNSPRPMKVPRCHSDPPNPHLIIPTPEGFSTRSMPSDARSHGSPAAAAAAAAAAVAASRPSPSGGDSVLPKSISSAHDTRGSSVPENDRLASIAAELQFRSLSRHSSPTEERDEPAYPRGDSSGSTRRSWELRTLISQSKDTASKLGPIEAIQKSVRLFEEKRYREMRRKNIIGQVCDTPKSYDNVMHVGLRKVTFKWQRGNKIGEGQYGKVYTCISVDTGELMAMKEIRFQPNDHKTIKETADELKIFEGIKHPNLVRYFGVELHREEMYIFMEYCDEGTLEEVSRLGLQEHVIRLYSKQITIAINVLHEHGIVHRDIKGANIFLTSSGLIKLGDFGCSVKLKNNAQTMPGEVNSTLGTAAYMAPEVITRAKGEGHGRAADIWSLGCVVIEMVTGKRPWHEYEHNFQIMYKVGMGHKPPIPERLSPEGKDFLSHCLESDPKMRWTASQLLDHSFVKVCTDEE

[10] = molecular target: Interferon-induced, double-stranded RNA-activated protein kinase (Homo sapiens, UniProt P19525); experiment: Inhibition of PKR in human HeLa cells lysate at 50 uM pre incubated for 15 mins followed by ADP acyl phosphate probe addition and measured after 10 mins by LC-MS/MS analysis relative to control; format: subcellular; settings: time 25.0 min
Chain of Interferon-induced, double-stranded RNA-activated protein kinase (P19525 whole entry): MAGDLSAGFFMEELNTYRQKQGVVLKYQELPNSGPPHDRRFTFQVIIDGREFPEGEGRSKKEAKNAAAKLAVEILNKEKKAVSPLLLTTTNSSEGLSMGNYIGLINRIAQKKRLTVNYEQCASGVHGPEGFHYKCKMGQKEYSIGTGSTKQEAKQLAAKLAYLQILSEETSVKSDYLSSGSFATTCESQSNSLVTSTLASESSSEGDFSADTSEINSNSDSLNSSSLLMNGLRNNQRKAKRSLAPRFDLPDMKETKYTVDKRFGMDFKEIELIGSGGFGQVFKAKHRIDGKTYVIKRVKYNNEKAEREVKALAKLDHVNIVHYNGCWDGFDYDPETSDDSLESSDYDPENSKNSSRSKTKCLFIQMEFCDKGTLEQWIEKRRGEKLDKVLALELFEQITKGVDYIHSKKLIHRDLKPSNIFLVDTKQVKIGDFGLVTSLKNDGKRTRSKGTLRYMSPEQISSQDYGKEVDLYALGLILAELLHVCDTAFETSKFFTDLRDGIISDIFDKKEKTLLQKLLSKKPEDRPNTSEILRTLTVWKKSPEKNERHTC

[11] = tested on: Lewis lung carcinoma; experiment: In vivo inhibition of […] in mouse LL2 cells allografted in C57Bl/6 mouse assessed as decrease in Grb2 phosphorylation level for 2 weeks by Western blot analysis; format: functional, organism-based
[12] = molecular target: Serine/threonine-protein kinase 24 (Homo sapiens, UniProt Q9Y6E0); experiment: Inhibition of MST3 in human HeLa cells lysate at 2 uM pre incubated for 15 mins followed by ATP acyl phosphate probe addition and measured after 10 mins by LC-MS/MS analysis relative to control; format: subcellular; settings: time 25.0 min
[13] = Clearance in Sprague-Dawley rat at 2 mg/kg, po measured up to 8 hrs by LC-MS/MS analysis; format: ADME, organism-based; settings: in vivo
Method in brief: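 Sprague-Dawley rats given one intravenous dose or one oral dose of 2 mg/kg. Plasma drug concentrations were followed over time, with samples taken out to 8 hr after dosing. PK parameters (clearance, volume of distribution, half-life, oral bioavailability, Cmax) were calculated from these concentration–time data.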

[14] = molecular target: Phosphatidylinositol 3-kinase catalytic subunit type 3 (Homo sapiens, UniProt Q8NEB9); experiment: Inhibition of PIK3C3 in human HeLa cells lysate at 10 uM pre incubated for 15 mins followed by ATP acyl phosphate probe addition and measured after 10 mins by LC-MS/MS analysis relative to control; format: subcellular; settings: time 25.0 min

CCOc1cc(N2CCC(O)CC2)ccc1Nc1ncc2c(n1)N(C)c1ccccc1C(=O)N2C
inhibition [1]: -5.7%
inhibition [2]: 1%
inhibition [3]: 7.3%
inhibition [4]: inactive
Activity [5]: 31%
inhibition [6]: -1.9%
inhibition at 10 µM [7]: -18.3%
pIC50 [8]: < 4.30
inhibition [9]: -8.8%
inhibition [10]: -8.7%
inhibition [11]: Active
inhibition [12]: -3.8%
CL/F [13]: 26 mL/min/kg
inhibition [14]: -4.3%
